Measured values reported in ChEMBL document CHEMBL1125150, “Arabinofuranosylpyrrolo[2,3-d]pyrimidines as potential agents for human cytomegalovirus infections” (J Med Chem, 1990).

Tests used:
Human betaherpesvirus 5 [1] = assay: Tested in vitro for antiviral activity against human cytomegalovirus (HCMV) in plaque reduction assay.; assay type: functional, organism-based
Procedure, shortened: (§1)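 HCMV Towne strain (plaque-purified P0) was used on HFF monolayers. The inoculum held about 50 PFU, and compounds were dissolved in the overlay medium. Plaques were enumerated. IC50 came from linear regression of percent inhibition against log concentration. Acyclovir or ganciclovir served as positive control, and a set was rejected if the control deviated >1.5 SD from its mean.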

Human alphaherpesvirus 1 [2] = assay: Tested in vitro for antiviral activity against HSV-1 in plaque reduction assay.; assay type: functional, organism-based
Procedure, shortened: (§2)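 Plaque reduction used HSV-1 strain S-148 on BSC-1 (African green monkey kidney) monolayers. The inoculum held about 100 PFU, and compounds were dissolved in the overlay medium. IC50 was regressed from percent inhibition against log concentration. Acyclovir or ganciclovir positive controls were run, with sets rejected if the control deviated >1.5 SD from its mean.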

[3] = Tested in vitro for cytotoxicity against the monkey kidney cells (BSC-1 cells).; assay type: functional, cell-based; settings: Cercopithecidae
Procedure, shortened: (§3)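 Uninfected HFF or BSC-1 cells in the plaque-reduction plates were scored visually at 35- and 60-fold magnification on a 0 to 4+ scale on the staining day. IC50 was taken by regression against log concentration.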

L1210 [4] = assay: Tested in vitro for antiproliferative activity against growth rate of L1210 cells.(delayed growth inhibition); assay type: functional, Mus musculus; design: concentration or dose not given beside the values
Procedure, shortened: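 L1210 cells were grown in static suspension in Fischer's medium with drug for 4 days. Growth rate was the control-to-treated ratio of population doubling times. For delayed inhibition it was taken over 48–96 h, when control doubling time averaged 22 h. IC50 is the concentration halving growth rate relative to control.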

HFF = assay: Tested in vitro for cytotoxicity against the normal human diploid cells (HFF cells).; assay type: functional, cell-based; procedure, shortened: as §3
[5] = Tested in vitro for cytotoxicity against the human neoplastic cell line (KB cells).; assay type: functional, cell-based
Procedure, shortened: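 KB cells were grown in MEM(H) with 10% calf serum. Incorporation of radiolabelled precursors into DNA, RNA and protein was measured. Separate IC50s came from regression against log concentration and the three were averaged. Values are averages of two to five experiments.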

L1210 [6] = assay: Tested in vitro for antiproliferative activity against growth rate of L1210 cells.; assay type: functional, Mus musculus
Procedure, shortened: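 L1210 cells were grown in static suspension in Fischer's medium with a range of compound concentrations, and growth rate was followed over 4 days. Growth rate was the control-to-treated ratio of population doubling times. It was scored separately for 0–48 h and 48–96 h, and the lower value was kept. IC50 was the concentration giving 50% of the control growth rate.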

Human alphaherpesvirus 2 [7] = assay: Tested for visual cytotoxicity against the human foreskin fibroblasts herpes simplex virus-2 (HSV-2) cell lines; assay type: functional, organism-based
Mus musculus [8] = assay: Tested for effect on the mortality of mice inoculated with MCMV at 5.6 mg/kg at 12 hr; assay type: functional
Procedure, shortened: (§4)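 Female Swiss Webster mice, 3 weeks old, were infected ip with 2 × 10⁵ PFU of MCMV Smith strain. Groups of 15 received drug ip twice daily for 5 days, starting at the stated hour after inoculation. Mice were watched daily for 21 days, and final mortality and mean day of death were scored. Fisher exact test (mortality) and Mann-Whitney U test (mean day of death) were used against placebo. Uninfected drug-toxicity controls were 10 mice.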

Human alphaherpesvirus 1 [9] = assay: Tested for activity against the monkey kidney herpes simplex virus-1 (HSV-1) cell lines; assay type: functional, organism-based; procedure, shortened: as §2
Murid betaherpesvirus 1 [10] = assay: Tested for activity against mouse cytomegalovirus (MCMV) in mouse embryo fibroblasts using plaque assay; assay type: functional, organism-based
Procedure, shortened: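 MCMV Smith strain was plated on primary mouse embryo fibroblasts at 20–50 PFU per monolayer, with 1 h at 37 °C. Serial 5-fold drug dilutions in twice-concentrated MEM(E) were mixed with 1% agarose as overlay. A further drug-free overlay was added on day 4. Cultures were stained with neutral red on day 7 and plaques counted against untreated controls. Values average two or more experiments.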

Human betaherpesvirus 5 [11] = assay: Tested for activity against human cytomegalovirus (HCMV) in human foreskin fibroblasts cell lines using plaque assay; assay type: functional, organism-based; settings: Human betaherpesvirus 5, Fibroblast; procedure, shortened: as §1
Mus musculus [12] = assay: Tested for effect on the mortality of mice inoculated with MCMV at 16.7 mg/kg at 12 hr; assay type: functional; procedure, shortened: as §4
Mus musculus [13] = assay: Tested for effect on the mortality of mice inoculated with MCMV at 50 mg/kg at 24 hr; assay type: functional; procedure, shortened: as §4
Human betaherpesvirus 5 [14] = assay: Tested in vitro for antiviral activity against human cytomegalovirus (HCMV) in yield reduction assay.; assay type: functional
Human alphaherpesvirus 2 [15] = assay: Tested for activity against the human foreskin fibroblasts herpes simplex virus-2 (HSV-2) cell lines; assay type: functional, organism-based
Procedure, shortened: (§5)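 Plaque reduction used HSV-2 (MS strain) in HFF cells and HSV-1 (E-377 strain) in primary rabbit kidney cells. Monolayers got 20–50 PFU for 1 h at 37 °C, then an agarose overlay holding serial 5-fold drug dilutions in MEM(E). Neutral red staining on day 3 preceded plaque counts against untreated controls. Values average two or more experiments.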

Mus musculus [16] = assay: Tested for effect on the mortality of mice inoculated with MCMV at 5.6 mg/kg at 24 hr; assay type: functional; procedure, shortened: as §4
Human alphaherpesvirus 1 [17] = assay: Tested for visual cytotoxicity against monkey kidney herpes simplex virus-1 (HSV-1) cell lines; assay type: functional, organism-based; procedure, shortened: as §3
Mus musculus [18] = assay: Tested for effect on the mortality of mice inoculated with MCMV at 50 mg/kg at 48 hr; assay type: functional; procedure, shortened: as §4
Human alphaherpesvirus 1 [19] = assay: Tested for visual cytotoxicity against rabbit kidney herpes simplex virus-1 (HSV-1) cell lines; assay type: functional, organism-based
Human alphaherpesvirus 1 [20] = assay: Tested for activity against the rabbit kidney herpes simplex virus-1 (HSV-1) cell lines; assay type: functional, organism-based; procedure, shortened: as §5
Mus musculus [21] = assay: Tested for effect on the mortality of mice inoculated with MCMV at 16.7 mg/kg at 48 hr; assay type: functional; procedure, shortened: as §4
Mus musculus [22] = assay: Tested for effect on the mortality of mice inoculated with MCMV at 50 mg/kg at 12 hr; assay type: functional; procedure, shortened: as §4
Human betaherpesvirus 5 [23] = assay: Tested for visual cytotoxicity against the human cytomegalovirus (HCMV) cell lines in human foreskin fibroblasts; assay type: functional, organism-based; procedure, shortened: as §3
Mus musculus [24] = assay: Tested for effect on the mortality of mice inoculated with MCMV at 5.6 mg/kg at 48 hr; assay type: functional; procedure, shortened: as §4
Mus musculus [25] = assay: Tested for effect on the mortality of mice inoculated with MCMV at 16.7 mg/kg at 24 hr; assay type: functional; procedure, shortened: as §4
Murid betaherpesvirus 1 [26] = assay: Tested for visual cytotoxicity against the mouse cytomegalovirus (MCMV) in mouse embryo fibroblasts; assay type: functional, organism-based
Human alphaherpesvirus 1 [27] = assay: Tested in vitro for antiviral activity against HSV-1 in yield reduction assay.; assay type: functional
[28] = Human betaherpesvirus 5, read-out: IC90

NC(=O)c1cn([C@@H]2O[C@H](CO)[C@@H](O)[C@@H]2Cl)c2ncnc(N)c12
IC50 (Human betaherpesvirus 5 [1]): > 100 µM | IC50 (Human alphaherpesvirus 1 [2]): > 100 µM | IC50 [3]: > 100 µM | Control (L1210 [4]): 73% | IC50 (HFF): > 100 µM

NC(=O)c1cn([C@@H]2O[C@H](CO)[C@@H](O)[C@@H]2N)c2ncnc(N)c12
IC50 (Human betaherpesvirus 5 [1]): > 100 µM | IC50 (Human alphaherpesvirus 1 [2]): > 100 µM | IC50 [5]: > 100 µM | IC50 [3]: > 100 µM | Control (L1210 [4]): 46% | IC50 (HFF): > 100 µM

NC(=O)c1cn([C@@H]2O[C@H](CO)[C@@H](O)[C@@H]2I)c2ncnc(N)c12
IC50 (Human betaherpesvirus 5 [1]): > 100 µM | IC50 (Human alphaherpesvirus 1 [2]): > 100 µM | IC50 [3]: > 100 µM | Control (L1210 [4]): 38% | IC50 (HFF): 100 µM

NC(=O)c1cn([C@@H]2O[C@H](CO)[C@@H](O)[C@@H]2Br)c2ncnc(N)c12
IC50 (Human betaherpesvirus 5 [1]): > 100 µM | IC50 (Human alphaherpesvirus 1 [2]): > 100 µM | IC50 [3]: > 100 µM | IC50 (HFF): > 100 µM | Control (L1210 [6]): 92%

N#Cc1cn([C@@H]2O[C@H](CO)[C@@H](O)[C@@H]2N)c2ncnc(N)c12
IC50 (Human alphaherpesvirus 2 [7]): 350 µM | MDD (Mus musculus [8]): 4.5 mean day of death | mortality at 5.6 mg/kg (Mus musculus [8]): 100% | IC50 (Human alphaherpesvirus 1 [9]): > 100 µM | IC50 (Murid betaherpesvirus 1 [10]): 13 µM | IC50 (Human betaherpesvirus 5 [11]): 14 µM | MDD (Mus musculus [12]): 4.6 mean day of death | mortality at 16.7 mg/kg (Mus musculus [12]): 93% | MDD (Mus musculus [13]): 4.4 mean day of death | mortality at 50 mg/kg (Mus musculus [13]): 100% | IC90 (Human betaherpesvirus 5 [14]; [28]): 110 µM | IC50 (Human alphaherpesvirus 2 [15]): 114 µM | MDD (Mus musculus [16]): 4.6 mean day of death | mortality at 5.6 mg/kg (Mus musculus [16]): 93% | IC50 (Human betaherpesvirus 5 [1]): 14 µM | IC50 (Human alphaherpesvirus 1 [2]): > 100 µM | IC50 [5]: 105 µM | IC50 (Human alphaherpesvirus 1 [17]): > 100 µM | MDD (Mus musculus [18]): 4.9 mean day of death | mortality at 50 mg/kg (Mus musculus [18]): 87% | IC50 (Human alphaherpesvirus 1 [19]): 350 µM | IC50 (Human alphaherpesvirus 1 [20]): 117 µM | MDD (Mus musculus [21]): 4.6 mean day of death | mortality at 16.7 mg/kg (Mus musculus [21]): 100% | MDD (Mus musculus [22]): 4.1 mean day of death | mortality at 50 mg/kg (Mus musculus [22]): 73% | IC50 (Human betaherpesvirus 5 [23]): > 100 µM | MDD (Mus musculus [24]): 5.6 mean day of death | mortality at 5.6 mg/kg (Mus musculus [24]): 100% | IC50 [3]: > 100 µM | MDD (Mus musculus [25]): 4.7 mean day of death | mortality at 16.7 mg/kg (Mus musculus [25]): 100% | Control (L1210 [4]): 48% | IC50 (Murid betaherpesvirus 1 [26]): > 350 µM | IC50 (HFF): > 100 µM

N#Cc1cn([C@@H]2O[C@H](CO)[C@@H](O)[C@@H]2Cl)c2ncnc(N)c12
IC90 (Human betaherpesvirus 5 [14]; [28]): 75 µM | IC50 (Human betaherpesvirus 5 [1]): 21 µM | IC50 (Human alphaherpesvirus 1 [2]): > 100 µM | IC50 [3]: > 100 µM | Control (L1210 [4]): 24% | IC50 (HFF): 140 µM

N#Cc1cn([C@@H]2O[C@H](CO)[C@@H](O)[C@@H]2I)c2ncnc(N)c12
IC90 (Human betaherpesvirus 5 [14]; [28]): 20 µM | IC50 (Human betaherpesvirus 5 [1]): 40 µM | IC50 (Human alphaherpesvirus 1 [2]): > 100 µM | IC50 [3]: > 100 µM | Control (L1210 [4]): 24% | IC50 (HFF): 100 µM

[N-]=[N+]=N[C@H]1[C@H](O)[C@@H](CO)O[C@H]1n1cc(C(N)=O)c2c(N)ncnc21
IC90 (Human betaherpesvirus 5 [14]; [28]): 100 µM | IC50 (Human betaherpesvirus 5 [1]): 28 µM | IC50 (Human alphaherpesvirus 1 [2]): > 100 µM | IC50 [5]: 179 µM | IC50 [3]: > 100 µM | Control (L1210 [4]): 12% | IC50 (HFF): 66 µM

N#Cc1cn([C@@H]2O[C@H](CO)[C@@H](O)[C@@H]2N=[N+]=[N-])c2ncnc(N)c12
IC90 (Human betaherpesvirus 5 [14]; [28]): 37 µM | IC50 (Human betaherpesvirus 5 [1]): 34 µM | IC50 (Human alphaherpesvirus 1 [2]): > 100 µM | IC50 [5]: 151 µM | IC50 [3]: > 100 µM | Control (L1210 [4]): 14% | IC50 (HFF): 55 µM

N#Cc1cn([C@@H]2O[C@H](CO)[C@@H](O)[C@@H]2Br)c2ncnc(N)c12
IC90 (Human betaherpesvirus 5 [14]; [28]): 90 µM | IC50 (Human betaherpesvirus 5 [1]): 162 µM | IC50 (Human alphaherpesvirus 1 [2]): > 100 µM | IC50 [3]: > 100 µM | Control (L1210 [4]): 16% | IC50 (HFF): 181 µM

Nc1nc2c(ncn2COCCO)c(=O)[nH]1 [ACYCLOVIR]
IC90 (Human betaherpesvirus 5 [14]; [28]): 90 µM | IC90 (Human alphaherpesvirus 1 [27]): 7 µM | IC50 [5]: > 100 µM | IC50 [3]: > 100 µM | IC50 (HFF): > 100 µM

Nc1nc2c(ncn2COC(CO)CO)c(=O)[nH]1 [GANCICLOVIR]
IC90 (Human betaherpesvirus 5 [14]): 1.8 µM | IC50 (Human betaherpesvirus 5 [1]): 9.2 µM | IC90 (Human alphaherpesvirus 1 [27]): 1.2 µM | IC50 [5]: > 100 µM | IC50 [3]: > 100 µM | IC50 (HFF): > 100 µM
